Assay outcomes: PubChem BioAssay, several laboratories
Measles CPE – compounds protecting cells from measles virus cytopathic effect, primary screen, measles RdRp inhibitor project, single point, MLSMR library, absorbance. Measles virus-infected cells, CPE protection. protection (pct of control), % at 4 µM. actives 1.5% (n = 140,000); in the data active = protection mostly above about 24%, no sharp cut-off; inactive = mostly below about 26%
NPY Y1 blocker – NPY-Y1 receptor antagonists, primary screen, cell-based; actives 1% (n = 200,000); inhibition, % at 3.6 µM; HEK293-CNG Y1 cells, membrane potential fluorescence; NPY at EC95, then isoproterenol;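 active = inhibition above the campaign mean inhibition of all tested compounds plus 3 SD, cut at about 20% in these data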
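Material: HEK293 Y1/CNG channel cell line | Also added: NPY (25 nM), isoproterenol (1 µM), Ro 20-1724 (25 µM) | Compound: One concentration, 3.6 µM, in 0.4% DMSO | Schedule: 3 h dye uptake, 1 h room-temperature compound, 45 min post-isoproterenol | Signal: Membrane-potential fluorescent dye readout | Read-out: % inhibition of NPY effect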
NPY2 pot ag – NPY-Y2 potentiators or agonists, primary screen, cell-based. Neuropeptide Y receptor type 2 (Homo sapiens), P49146. cells expressing NPY-Y2, potentiator/agonist read-out. activation, % at 3.6 µM. actives 0.45% (n = 220,000); in the data active = activation above about 27%;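 note: cells stimulated with NPY near EC25 plus isoproterenol at EC100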
NPY-Y1 PAM-ag – NPY-Y1 receptor potentiators or agonists, primary screen, cell-based; Neuropeptide Y receptor type 1 (Homo sapiens), P25929; NPY-Y1 expressing cells, potentiator/agonist activation; actives 0.37% (n = 220,000); AID 1304, 2008; activation, % at 3.6 µM; in the data active = activation above about 33%, passing the limit was not always enough;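 note: cells stimulated with NPY at EC10 then isoproterenol at EC100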
NPY-Y2 antag – NPY-Y2 receptor antagonists, primary screen, cell-based; Neuropeptide Y receptor type 2 (Homo sapiens), P49146; NPY-Y2 expressing cells, antagonist mode; inhibition, % at 2.7 µM; actives 0.99% (n = 140,000); in the data active = inhibition above about 17%
Mdm2 ligase inh – MDM2-luciferase reporter signal enhancers, primary screen, MDM2 E3 ligase inhibitor project, cell-based, luminescence, 1536-well; E3 ubiquitin-protein ligase Mdm2 (Homo sapiens), Q00987; cell-based MDM2 ubiquitination luciferase reporter, 2 h; 0 = plate control, 100 = twice control, blank-subtracted; signal enhancement, % at 5 µM; actives 0.11% (n = 210,000); AID 1230, 2008;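 active = signal enhancement of 30% or more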;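 note: luminescence tracks abundance of the self-degrading MDM2-luciferase fusion protein; higher signal means inhibition of MDM2 E3 ligase activity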
Target sequence (Q00987 whole entry, looked up, the tested form may be a part): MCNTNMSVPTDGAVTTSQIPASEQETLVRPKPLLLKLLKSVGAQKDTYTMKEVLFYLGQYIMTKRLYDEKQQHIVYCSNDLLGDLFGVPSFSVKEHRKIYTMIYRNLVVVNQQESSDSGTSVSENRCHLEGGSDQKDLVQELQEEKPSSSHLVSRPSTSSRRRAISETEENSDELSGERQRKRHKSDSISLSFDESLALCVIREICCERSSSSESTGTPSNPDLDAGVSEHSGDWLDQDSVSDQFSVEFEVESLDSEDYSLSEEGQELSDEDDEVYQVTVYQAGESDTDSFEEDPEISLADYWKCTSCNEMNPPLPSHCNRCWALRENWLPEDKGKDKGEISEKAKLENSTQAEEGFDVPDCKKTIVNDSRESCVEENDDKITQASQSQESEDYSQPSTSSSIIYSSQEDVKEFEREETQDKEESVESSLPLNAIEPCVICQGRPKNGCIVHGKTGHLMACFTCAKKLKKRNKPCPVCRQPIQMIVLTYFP
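Assay system: stable mammalian line carrying autodegrading MDM2–luciferase fusion reporter; Input: 2000 cells in each well; Compound dosing: single-point 5 µM; Schedule: 2 h compound exposure at 37 °C; Signal: SteadyLite luciferase luminescence after 15 min room-temperature reagent incubation; Evaluation: % luminescence enhancement versus blank-corrected plate control mean; Benchmarks: plate controls and plate blanks.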
Of the large screens only hits and unclear results are named; the others gave an inactive call. In the library only some 2.8% were active in any assay of this set; here they are far more common.

O=C1c2ccccc2C(=O)N1CC(O)CNc1ccc(Br)cc1 (stereo unspecified)	none
COC(=O)c1cc2c(ccn2-c2ccc(F)cc2)n1C(C)C	NPY Y1 blocker 35, NPY-Y2 antag 21
Nc1ccc(-n2nnnc2CN2CCOCC2)cc1	Measles CPE 43.1
O=C(O)c1ccccc1CSc1ccccn1	none (no result: Measles CPE, NPY-Y2 antag)
COc1ccc(-c2nnn(CC(=O)c3ccc4c(c3)OCCO4)n2)cc1OC	Measles CPE 27.0
CC(=O)N1N=C(N)SC1(C)C	none (no result: Measles CPE, NPY-Y2 antag)
CCOC(=O)C(CCCCCCC(NC(C)=O)(C(=O)OCC)C(=O)OCC)(NC(C)=O)C(=O)OCC	none (no result: Measles CPE, NPY Y1 blocker, NPY-Y2 antag)
CCOC(=O)c1c(-c2ccc(C)cc2)csc1NC(=S)NC(=O)c1ccccc1	none
O=C(Nc1ccc2c(c1)OCO2)c1cc(-c2cccnc2)nc2ccccc12	none (no result: Measles CPE, NPY-Y2 antag)
Cc1cc(C(=O)COC(=O)C2=NNC(=O)CC2)c(C)n1-c1ccccc1	none
Cc1cc(C)nc(N/N=C/c2cc(Br)ccc2O)n1	none (no result: Measles CPE, NPY Y1 blocker, NPY-Y2 antag)
N#C/C(=C\c1ccncc1)c1nc2ccccc2o1	none (no result: Measles CPE, NPY Y1 blocker, NPY-Y2 antag)
COc1ccccc1-c1cc(C(=O)NCCc2ccccc2)no1	none
CC(=O)Oc1ccc(C(=O)Nc2ccccc2C(=O)NCC(C)C)cc1	Measles CPE 54
CC1(c2ccccc2Cl)NC(=O)N(CC(=O)Nc2ccc3c(c2)OCO3)C1=O (stereo unspecified)	none (no result: Measles CPE, NPY-Y2 antag)
CC1CN(CC(O)COC(c2ccccc2)c2ccccc2)CC(C)O1 (stereo unspecified)	Measles CPE 30.7
Cc1nc2c3ccccc3[nH]c(=O)n2n1	Measles CPE 68 (no result: Mdm2 ligase inh)
CCOc1ccc(-n2nc3c(Cl)nnc(C)c3c2C)cc1	none
Cc1ccc(Cn2c(=N)n(CC(O)c3ccco3)c3ccccc32)cc1 (stereo unspecified)	NPY-Y2 antag 23
Cc1ccccc1OCC(=O)N/N=C/c1ccco1	Measles CPE 44.5
COCCNC(=O)C1CC(c2cccc([N+](=O)[O-])c2)=NO1 (stereo unspecified)	none
COCc1c(C(=O)OC/C(O)=C(\C#N)c2nc3ccccc3[nH]2)oc2ccccc12	NPY Y1 blocker 20 (no result: Measles CPE, NPY-Y2 antag)
O=C1CN(C(=O)COC(=O)CNS(=O)(=O)/C=C/c2ccccc2)c2ccccc2N1	none (no result: Measles CPE, NPY-Y2 antag)
CCC(C)(C)n1nnnc1C(c1ccncc1)N1CCN(c2cccc(OC)c2)CC1 (stereo unspecified)	none
CCn1c(COc2ccccc2)nnc1SCC(=O)Nc1cc(C)ccc1OC	none
COc1ccccc1OCC(=O)Nc1sc2c(c1C(=O)NCC1CCCO1)CCC2 (stereo unspecified)	none
CC1(C)CC(=O)C2=C(C1)OC(N)=C(C#N)C2c1cn(-c2ccccc2)nc1-c1ccc(F)cc1 (stereo unspecified)	NPY2 pot ag 65, NPY-Y1 PAM-ag 68
Cc1ccc(C(=O)N2CCN(c3ccc(NC(=S)NC(=O)c4cccs4)cc3)CC2)cc1	none (no result: Measles CPE, NPY-Y2 antag)
CCOC(=O)c1c(C)n(C)c2ccc(O)c(CN(CC)CC)c12	NPY2 pot ag 60.2, NPY-Y1 PAM-ag 69.7
Cc1cc(C)c(N2CCN(S(=O)(=O)N3CCCCCC3)CC2)c(C)c1	none
CC(NCC(=O)Nc1cc(S(=O)(=O)N2CCCCCC2)ccc1Cl)c1ccccc1 (stereo unspecified)	none (no result: Measles CPE, NPY-Y2 antag)
O=C1C(=C2SCCCS2)CC/C1=C\c1ccc(F)cc1	Measles CPE 44
CNC(=O)c1cc(C)c(-c2ccccc2)s1	Measles CPE 49
C=CCN1C(=O)C(C)(C)N(C(C)=O)c2ccccc21	Measles CPE 20
Cc1cccc(OCC(=O)O/N=C(\N)Cc2ccc(Cl)cc2)c1	NPY-Y2 antag 22.9
